This note sets out measurements from ChEMBL document CHEMBL2375286, “Design and synthesis of a series of α-benzyl phenylpropanoic acid-type peroxisome proliferator-activated receptor (PPAR) gamma partial agonists with improved aqueous solubility” (Bioorg Med Chem, 2013).

In brackets after ≈: the same amount, converted by molar mass. Activity calls are given as the source filed them. The rule behind the calls is not given here.

Data set [1] concerns the target T1, Peroxisome proliferator-activated receptor gamma (Homo sapiens, UniProt P37231).
T1 sequence (P37231 whole entry): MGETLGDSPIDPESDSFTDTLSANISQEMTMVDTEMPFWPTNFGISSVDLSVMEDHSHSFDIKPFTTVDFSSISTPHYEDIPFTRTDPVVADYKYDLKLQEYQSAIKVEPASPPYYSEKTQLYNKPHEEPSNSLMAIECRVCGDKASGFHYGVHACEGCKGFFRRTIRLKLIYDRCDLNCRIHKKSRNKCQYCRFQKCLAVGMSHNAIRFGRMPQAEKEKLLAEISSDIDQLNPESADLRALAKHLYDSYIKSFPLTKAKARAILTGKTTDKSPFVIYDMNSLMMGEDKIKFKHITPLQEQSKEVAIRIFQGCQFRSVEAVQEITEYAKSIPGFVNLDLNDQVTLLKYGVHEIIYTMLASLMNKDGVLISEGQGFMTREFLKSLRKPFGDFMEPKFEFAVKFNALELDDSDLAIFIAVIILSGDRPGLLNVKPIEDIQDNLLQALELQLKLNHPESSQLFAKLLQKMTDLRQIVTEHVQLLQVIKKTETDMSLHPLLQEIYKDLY
Put plainly: Agonist activity at human PPAR-gamma1 LBD (176 to 477) transfected in african green monkey CV1 cells after 40 hrs by beta galactosidase-based luciferase reporter gene assay. The data set is classed as cell-based, CV-1. Summed up:
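CV-1 cells seeded at 0.5×10^5 per well, cultured 24 h, then lipofected for 5 h. Transfection mix: 30 ng GAL4-PPAR chimeric receptor plasmid, 250 ng MH100x4-tk-luc reporter, 350 ng pCMX-βGAL for normalization, 120 ng pGEM4 carrier. Compounds added for 40 h, then luciferase and βGAL read in lysates. Activity scaled between 0.1% DMSO (minimum) and 10^-5 M rosiglitazone maleate (maximum). EC50 is the concentration giving 50% of maximal reporter activity.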

A short description of data set [2]: Thermodynamic solubility of the compound in phosphate buffer at pH 7.2 to 7.4 after 48 hrs by UV-HPLC analysis. Conditions: read-out: Therm_solubility. It counts as physicochemical. Summed up: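 About 1 mg of compound ground and suspended in 1.0 mL phosphate buffer (pH 7.2–7.4), then shaken 48 h at 25 °C. Suspension filtered (0.45 μm), filtrate diluted in CH3CN and analysed by HPLC with UV detection at 254 nm. Concentration taken from a calibration curve and corrected for dilution.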

For data set [3], the target named is T2, Peroxisome proliferator-activated receptor gamma (Homo sapiens) (UniProt P37231).
T2 sequence (whole entry): T1 sequence (P37231 whole entry)
Put plainly: Agonist activity at human PPAR-gamma1 LBD (176 to 477) transfected in african green monkey CV1 cells after 40 hrs by beta galactosidase-based luciferase reporter gene assay relative to rosiglitazone. As to conditions: CV-1. The data set is classed as cell-based. Summed up: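 GAL4-PPAR chimera transactivation in CV-1 cells (0.5×10^5/well, 24 h), lipofected 5 h with 30 ng receptor plasmid, 250 ng MH100x4-tk-luc reporter, 350 ng pCMX-βGAL normalisation plasmid, 120 ng pGEM4 carrier. Compounds for 40 h. Luciferase and βGAL read from lysates. Activity scaled between 0.1% DMSO (minimum) and 10^-5 M rosiglitazone maleate (maximum). EC50 = concentration giving 50% maximal reporter activity.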
A general note: In a reporter assay the amount or activity of a reporter protein is the signal.

Data set [4] addresses T3, Peroxisome proliferator-activated receptor gamma (Mus musculus) (UniProt P37238).
T3 sequence (whole entry): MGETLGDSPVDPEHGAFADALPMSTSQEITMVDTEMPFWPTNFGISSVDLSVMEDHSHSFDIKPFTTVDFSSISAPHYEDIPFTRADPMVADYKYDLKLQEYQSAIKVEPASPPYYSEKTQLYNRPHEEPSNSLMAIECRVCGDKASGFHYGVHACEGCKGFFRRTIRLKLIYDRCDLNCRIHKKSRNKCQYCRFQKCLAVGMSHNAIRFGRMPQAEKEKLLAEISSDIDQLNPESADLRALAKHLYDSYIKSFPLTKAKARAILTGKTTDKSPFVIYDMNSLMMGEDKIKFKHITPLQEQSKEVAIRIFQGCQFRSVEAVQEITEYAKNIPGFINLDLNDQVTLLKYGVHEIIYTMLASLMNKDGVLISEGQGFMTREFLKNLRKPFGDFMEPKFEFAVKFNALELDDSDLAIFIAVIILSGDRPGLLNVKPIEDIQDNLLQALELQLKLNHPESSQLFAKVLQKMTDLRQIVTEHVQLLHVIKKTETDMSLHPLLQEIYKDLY
Description: Agonist activity at PPAR-gamma in mouse 3T3-L1 cells assessed as adipocyte differentiation at 1 to 1000 nM after 6 days by Oil Red O staining. It counts as cell-based. Summed up:
(§1)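 3T3-L1 cells grown in DMEM with 10% FBS. At confluence, differentiation started with 1 μM dexamethasone, 0.5 mM IBMX and 5 μg/mL insulin for 2 days. Ligands then added at 1–1000 nM. After 6 days cells stained with Oil Red O and adipogenesis read as absorbance at OD550. Error bars are SD.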

The target of data set [5] is T3, Peroxisome proliferator-activated receptor gamma (Mus musculus). Put plainly: Agonist activity at PPAR-gamma in mouse 3T3-L1 cells assessed as induction of triglyceride accumulation at 1 to 1000 nM after 6 days by Oil Red O staining. It counts as cell-based. Summed up:
as §1

Data set [6] has the same target. Description: Agonist activity at PPAR-gamma in mouse 3T3-L1 cells assessed as adipocyte differentiation after 6 days by Oil Red O staining. It counts as cell-based. In a few lines:
as §1

Data set [7] in a line: Induction of apoptosis in human OUMS-24 cells after 72 hrs by Hoechst 33342/propidium iodide staining-based fluorescence microscopy. It counts as cell-based. Conditions: oums-24, 72 h. In a few lines:
(§2)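 OCUM-2MD3 cells grown in DMEM/F12 (1:1); OUMS-24 normal fibroblasts grown in DMEM; both media with 10% FBS, 100 μg/mL kanamycin and 0.5 μg/mL Fungizone. Cells plated, incubated 24 h, then treated with compound at 1–100 μM for 72 h. Stained with 1 μg/mL Hoechst 33342 plus 5 μg/mL propidium iodide for 20 min in the dark and examined by fluorescence microscopy. Cells with fragmented or shrunken nuclei counted as apoptotic; result given as % increase over DMSO control.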

Data set [8] deals with OCUM-2MD3. Put plainly: Induction of apoptosis in human OCUM-2MD3 cells after 72 hrs by Hoechst 33342/propidium iodide staining-based fluorescence microscopy. It counts as functional, cell-based. In a few lines: as §2
Data set [9] relates to OCUM-2MD3. Description: Induction of apoptosis in human OCUM-2MD3 cells at 10 to 100 uM after 72 hrs by Hoechst 33342/propidium iodide staining-based fluorescence microscopy. The data set is classed as functional, cell-based. In a few lines:
as §2

A short description of data set [10]: Induction of apoptosis in human OUMS-24 cells at 100 uM after 72 hrs by Hoechst 33342/propidium iodide staining-based fluorescence microscopy. It counts as cell-based. Conditions: oums-24, 72 h. Summed up: as §2
In data set [11] the target is T3, Peroxisome proliferator-activated receptor gamma (Mus musculus). Description: Partial agonist activity at PPAR-gamma in mouse 3T3-L1 cells assessed as adipocyte differentiation at […] after 6 days by Oil Red O staining. The data set is classed as cell-based. In a few lines:
as §1

With `CCCOc1ccc(C[C@@H](Cc2ccccc2)C(=O)O)cc1CNC(=O)c1ccc(-c2ccncc2)cc1`, the EC50 (in general, the concentration needed to bring the measured effect to its halfway point) in data set [1] was determined as 1.69 µM. In addition, the solubility thermodynamic at 48 h in data set [2] worked out at 34.1 µg/mL (≈ 67 µM). Besides, the Efficacy in data set [3] is 108%.

Take `CCCOc1ccc(C[C@@H](Cc2ccccc2)C(=O)O)cc1CNC(=O)c1ccc(-c2cccc(F)c2)cc1`: the concentration giving a half-maximal response (EC50) in [1] was 0.0287 µM. Also, the solubility thermodynamic at 48 h in [2] was under 1 µg/mL. Also, the Efficacy in data set [3] is 99.7%.

`CCCOc1ccc(C[C@@H](Cc2ccccc2)C(=O)O)cc1CNC(=O)c1ccc(-c2cncnc2)cc1` had a half-maximal effective concentration (EC50) in [1] of 3.1 µM. The solubility thermodynamic at 48 h in data set [2] was determined as 190 µg/mL (≈ 373 µM). This molecule also gave an Efficacy in [3] of 82.7%.

As for `CCCOc1ccc(C[C@@H](Cc2ccccc2)C(=O)O)cc1CNC(=O)c1ccc(-c2ccccc2F)cc1`, in data set [1], the EC50 amounted to 0.0495 µM. In addition, in [2], the solubility thermodynamic at 48 h was under 1 µg/mL. In data set [3], this molecule showed an Efficacy of 95%.

Molecule `CCCOc1ccc(C[C@@H](Cc2ccccc2)C(=O)O)cc1CNC(=O)c1ccc(-c2cccnc2)cc1` had an EC50 in data set [1] of 0.844 µM. The solubility thermodynamic at 48 h in [2] was 69.5 µg/mL (≈ 137 µM). In data set [3], this molecule came in with an Efficacy of 100%.

In data set [1], `CCCOc1ccc(C[C@@H](Cc2ccccc2)C(=O)O)cc1CNC(=O)c1ccc(-c2ccccn2)cc1` showed a concentration for a half-maximal effect (EC50) of 0.186 µM. Further, in data set [2], the solubility thermodynamic at 48 h worked out at 17 µg/mL (≈ 33.4 µM). Besides, the Efficacy in data set [3] was 113%.

In data set [1], `CCCOc1ccc(C[C@@H](Cc2ccccc2)C(=O)O)cc1CNC(=O)c1ccc(-c2ccc(F)cc2)cc1` came in with an EC50 of 0.103 µM. For the same molecule, in data set [2], the solubility thermodynamic at 48 h was under 1 µg/mL. The same molecule showed an Efficacy in data set [3] of 104%.

As to `CCCOc1ccc(C[C@H](CC)C(=O)O)cc1CNC(=O)c1ccc(C23CC4CC(CC(C4)C2)C3)cc1`, the result in data set [4] and in data set [5] was Active. Moreover, in [6], the Activity result was “Dose-dependent effect”.

In turn, `CCCOc1ccc(C[C@@H](Cc2ccccc2)C(=O)O)cc1CNC(=O)c1ccc(-c2ccccc2C)cc1` yielded an EC50 in data set [1] of 0.0738 µM. Also, in data set [2], the solubility thermodynamic at 48 h was under 1 µg/mL. Besides, the Efficacy in data set [3] came to 72.7%.

Regarding `CCCOc1ccc(C[C@@H](Cc2ccccc2)C(=O)O)cc1CNC(=O)c1ccc(-c2ccccc2)cc1`, the 50% effective concentration (EC50) in data set [1] was 0.0859 µM. Moreover, in data set [2], the solubility thermodynamic at 48 h is under 1 µg/mL. The molecule also displayed an Efficacy in data set [3] of 95.7%.

In data set [1], `CCCOc1ccc(C[C@@H](Cc2ccccc2)C(=O)O)cc1CNC(=O)c1ccc(-c2cnccn2)cc1` registered an EC50 of 0.714 µM. In addition, the solubility thermodynamic at 48 h in [2] worked out at 32.2 µg/mL (≈ 63.2 µM). In addition, in [3], the Efficacy came to 58.2%.

For `CCc1ccc(CCOc2ccc(CC3SC(=O)NC3=O)cc2)nc1` (centres undefined) [PIOGLITAZONE], the Activity entry in data set [7] was “Non-toxic”; in the data set on OCUM-2MD3 [8] it was “Dose-dependent effect”.

On to `CCCOc1ccc(C[C@H](Cc2ccccc2)C(=O)O)cc1CNC(=O)c1ccc(C23CC4CC(CC(C4)C2)C3)cc1`, for which the Activity result in the data set with OCUM-2MD3 [8] was “Dose-dependent effect”; in data set [10], “Toxic”. The outcome with OCUM-2MD3 [9] was Active. In addition, the solubility thermodynamic at 48 h in data set [2] is under 1 µg/mL.

In [1], `CCCOc1ccc(C[C@@H](Cc2ccccc2)C(=O)O)cc1CNC(=O)c1ccc(-c2ncccn2)cc1` yielded a 50% effective concentration (EC50) of 0.0346 µM. Besides, the result in data set [4], in data set [5] and in data set [11] was Active. Moreover, the Activity entry in the data set on OCUM-2MD3 [8] is “Dose-dependent effect”. Further, the solubility thermodynamic at 48 h in data set [2] is 301 µg/mL (≈ 591 µM). The Efficacy in data set [3] came out at 65%.

Consider `CCCOc1ccc(C[C@@H](Cc2ccccc2)C(=O)O)cc1CNC(=O)c1ccc(-c2cccs2)cc1`, for which the EC50 in [1] stood at 0.0652 µM. For the same molecule, in data set [2], the solubility thermodynamic at 48 h is under 1 µg/mL. The Efficacy in [3] turned out to be 76%.
